Measured values as given in the RNAGym collection of RNA variant scans (doi:10.1126/science.aae0568).
This sample holds only a part of the variants without activity.

B1: tRNA (parent)
chain: GUUCCGUUGGCGUAAUGGUAACGCGUCUCCCUCCUAAGGAGAAGACUGCGGGUUCGAGUCCCGUACGGAACG

Variants of: B1
Assay: yeast fitness relative to wild type (ratio to wild type); higher = fitter; tRNA-Arg(CCU), competitive growth, 37 C, YPD
Summary of the method: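 Variants of the tRNA-Arg(CCU) gene, chemically synthesised with a 3% per-site mutation rate at 69 sites, were placed at the native genomic locus in Saccharomyces cerevisiae. The pooled strains were competed in YPD at 37°C for 24 hours in six parallel replicates. Gene amplicons from the start population and from each end population were read by 100-nucleotide paired-end sequencing. Darwinian fitness relative to wild type came from changes in genotype frequencies; genotypes needed ≥ 100 starting reads, and estimates < 0.5 were set to 0.5.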

Variant	yeast fitness
GUUACGUUCGGGUAAUGGUAACGCGUCUCCCUCCUAAGGAGAAGCCUGCGGGUUCGGGUCCCGUACGGAACG [C4A G9C C11G A45C A57G]	0.526
GUUACGUUCGGGUAAUGGUAACGCGUCUCCCUGCUACGGAGAAGCCUGCGGGUUCGAGUCCCGUACGGAACG [C4A G9C C11G C33G A37C A45C]	≤ 0.5
GUUACGUUGGCGUAAUGGUAACGCGUCUCCCUCCUAAGGAGAAGACUGCGGGUUUGUGUCCCGGACGGAACG [C4A C55U A57U U64G]	≤ 0.5
GUUACAUUGGCGUAAUGGUAACGCGUCUGCCUCCUAAGGAGAAGACUGCGGGUUCGAGUCCCGUACGGAACG [C4A G6A C29G]	0.549
GUUACGUUAGCGUAAUGGUAACGCGUCUCCCUCCUAAGGAGAACACUGCGAGUUCGACACCCGUACGGAACG [C4A G9A G44C G51A G58C U59A]	≤ 0.5
GUUACGUUAGCGUAAUGCUAAAGCGUCUCCCUCCUAAGGAGAAGACUGCCGGUUCGAGUCCCGUCCGGAACG [C4A G9A G18C C22A G50C A65C]	≤ 0.5
GUUACAUUGGCGUAAUGGUAACGCGUCUCCCUCCUAAGGAGAAGUCUGCGGGUUCGAAUCCCGUGCGGAACG [C4A G6A A45U G58A A65G]	≤ 0.5
GUUACAUUGGCGUGAUGGUAACGCGUCUCCCUCCUAAGGAGAAGACUGCGGGUUCGAGUCCCGUGCGGAACG [C4A G6A A14G A65G]	≤ 0.5
GUUACAUUGGCGUAAUGGUAACGCGUCUCCCUCCUAAGGAGAAGACUGCGGGUUCGAGUCCCGUUCGGAACG [C4A G6A A65U]	0.539
GUUACAUUGGCGUAAUGGUAACGCGUCUCCCUCCUAAGGAGAAGACUGCGGGUUCGAGUCCCGAACGGAACG [C4A G6A U64A]	≤ 0.5
GUUACGUUAGCGUAAUGGUAACGUGUCUCUCUCCUGAGGAGAAGACUGCGGGUUCGGAUCCCAUACGGAACG [C4A G9A C24U C30U A36G A57G G58A G63A]	≤ 0.5
GUUACGUUAGCGUAAAGGUAACGCGUCUCCCUCCUAAGGGGAAGAUUGCGGGUUCGAGUCCGGUACGGUACG [C4A G9A U16A A40G C46U C62G A69U]	≤ 0.5
GUUACAUUGGCGUAAUGGUAACGCGUCUCCCUCCUAAGGAGAAGACUGCGGGUUCGAGUCCCGUACGGAACG [C4A G6A]	0.706
GUUACCUUGGCGUAAUGGUAACGCGUCUCCCUCCUAAGGAGAAGACUGCGGGUUCGAGUCCCGUACGGAACG [C4A G6C]	0.703
GUUACAUUGGCGUAAUGGUAACGCGUCUGCCUCCUAAGGAGAAGACUGCGGGUUCGGGUCCCGUACGGAACG [C4A G6A C29G A57G]	0.535
GUUACGUUGGCGUAAUGGUAACGCGUCUCCCUCCUAAGGAGAAGACUGCGGGUUCGAGUCCGGUAUGGAACG [C4A C62G C66U]	≤ 0.5
GUUACGUUCGCGUAAUGGUAACGCGUCUCCAUCCUAAGGAAAAGACUGCGGGUUCGAGUCCCGUACGGAACG [C4A G9C C31A G41A]	0.773
GUUACGUUGGCGUAAUGGUAACGCGUCUCCCUCCUAAGGAGAAGACUGCGGGUUCGAGUCCCGUAUGGCACG [C4A C66U A69C]	0.585
GUUACGUUAGCGUAAUGGUAACGCGUCUCCCUCCUAAGGAGAAGACUGCGGGUUCGAGUCCCGUACGGAACG [C4A G9A]	0.907

Variant	yeast fitness
GUUACAUUGGCGUAAUGGUAACGCGUCUCCCUCCUAAGGAGAAGACUGCGGGUUCGAGUCCCGUACGGUACG [C4A G6A A69U]	0.623
GUUACAUUGGCGUAAUGGUAACGCGUCUCCCUCCUAAGGAGAAGACUGCGGGAUCGAGUCCCGUUCGGAACG [C4A G6A U53A A65U]	≤ 0.5
GUUACGUUGGCGUAAUGGUAACGCGUCUCCCUCCUAAGGAGAAGACUGCGGGUUAGAGUCCCGUACGGAACG [C4A C55A]	0.587
GUUACGUUAGCGUAAUGGUAAAGCGUGUCCCUCCUAAGGAGAAGACUGCGGGUUCAAGUCCCGUACGGAACG [C4A G9A C22A C27G G56A]	≤ 0.5
GUUACGUUAGCGUAAAGGUAACGCGUCUCCCUCCUAAGGGGAAGAUUGCGGGUUCGAGUCCCGUACGGAACG [C4A G9A U16A A40G C46U]	≤ 0.5
GUUACGUUAGCGUAAUGGUAACGCGUCUCCCUCCUAAGGAGAAGACUGAGGGCUCGAGUCCCGUACGGAACG [C4A G9A C49A U53C]	≤ 0.5
GUUACAUUGGAGUAAUGGUAAUGCGUCUUCCUCCUAAGGAGAAGACUGCGGGUUAGAGUCCCGUACGGAACG [C4A G6A C11A C22U C29U C55A]	≤ 0.5
GUUACAUUGGCGUAAUGGUAACGCGUCUCCCUCCUAAGGAGAAGACUGCGGCUUCGCGUCCCCUACGGAACG [C4A G6A G52C A57C G63C]	0.537
GUUACGUUCGGGUAAUGGUAACGCGUCUCCCUCCUAAGGAGAAGACUGCGGGUUCGAGUCCCGUACGGAACG [C4A G9C C11G]	≤ 0.5
GUUACGUUGGCGUAAUGGUAACGCGUCUCCCUCCUAAGGAGAAGACUGCGGGUUCGAGUCUCGUACGAAACG [C4A C61U G68A]	0.541
GUUACGUUGGCGUAAUGGUAACGCGUCUCCCUCCUAAGGAGAAGACUGUGGGUUCGAGUCCCGUACGGCACG [C4A C49U A69C]	0.555
GUUACGUUGGCGUAAUGGUAACGCGUCUCCCUCCUAAGGAGAAGACUGCGGGUUCGAGUCGCAUACGGAACG [C4A C61G G63A]	≤ 0.5
GUUACGUUAGCGUAAUGGUAAAGCGUGUCCCUCCUAAGGAGAAGACUGCGGGAUCGAGUCCCGUGCGGAACG [C4A G9A C22A C27G U53A A65G]	≤ 0.5
GUUACCUAGGCGUAAUGGUCUCGCGUCUCCAUUCUAAGGAGAAGAUUGCGGGUUCGGGUCCCGUACGGAACG [C4A G6C U8A A20C A21U C31A C33U C46U A57G]	≤ 0.5
GUUACGUUGGCGUAAUGGUAACGCGUCUCCCUCCUAAGGAGAAGACUGCGGGUUCGAGUCCUGUACGGAACG [C4A C62U]	0.852
GUUACGUUGGCGUAAUGGUAACGCGUCUCCCUCCUAAGGAGAAGACUGCGGGUUCGAGUCCAGUACGGAACG [C4A C62A]	0.675
GUUACAUUGGCGUAAUGGUAACGCGUCUCCCUUCUAAGGAGAAGACUGCGGGCUCGAGUCCCGUACGGAACG [C4A G6A C33U U53C]	≤ 0.5
GUUACAUUGGCGUAAUGGUAACACGUCUCCCUCCUAAGGAGAAGACUGAGGGUUCGAGCCCUGUUCGGACCG [C4A G6A G23A C49A U59C C62U A65U A70C]	≤ 0.5
GUUACGUUAGCGUAAUGGUAACGUGUCUCUCUCCUGAGGAGAAGACUGCGGGUUCGGAUCCCAUAUGGAACG [C4A G9A C24U C30U A36G A57G G58A G63A C66U]	≤ 0.5
